Experimental findings from ChEMBL document CHEMBL3861996, “Arylsulfonamide derivatives of (aryloxy)ethyl pyrrolidines and piperidines as α1-adrenergic receptor antagonist with uro-selective activity” (Bioorg Med Chem, 2016) are described below.

Assay [1] deals with T1, Adrenergic receptor alpha-1 (Rattus norvegicus, UniProt P15823+P23944+P43140).
T1 sequence (P15823 whole entry): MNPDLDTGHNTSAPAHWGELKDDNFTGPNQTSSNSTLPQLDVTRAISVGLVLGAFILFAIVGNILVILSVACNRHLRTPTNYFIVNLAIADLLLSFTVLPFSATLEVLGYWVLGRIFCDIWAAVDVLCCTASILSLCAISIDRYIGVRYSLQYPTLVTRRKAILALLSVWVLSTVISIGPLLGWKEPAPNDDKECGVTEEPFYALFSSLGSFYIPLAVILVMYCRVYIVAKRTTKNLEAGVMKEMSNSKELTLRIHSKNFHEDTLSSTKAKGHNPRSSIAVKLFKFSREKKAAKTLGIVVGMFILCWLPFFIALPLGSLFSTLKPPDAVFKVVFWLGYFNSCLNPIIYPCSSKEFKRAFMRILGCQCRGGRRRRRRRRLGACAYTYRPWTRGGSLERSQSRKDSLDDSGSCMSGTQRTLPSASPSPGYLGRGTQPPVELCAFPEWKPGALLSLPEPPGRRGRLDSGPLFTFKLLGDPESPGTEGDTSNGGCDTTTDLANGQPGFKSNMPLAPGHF
T1 sequence (P23944 whole entry): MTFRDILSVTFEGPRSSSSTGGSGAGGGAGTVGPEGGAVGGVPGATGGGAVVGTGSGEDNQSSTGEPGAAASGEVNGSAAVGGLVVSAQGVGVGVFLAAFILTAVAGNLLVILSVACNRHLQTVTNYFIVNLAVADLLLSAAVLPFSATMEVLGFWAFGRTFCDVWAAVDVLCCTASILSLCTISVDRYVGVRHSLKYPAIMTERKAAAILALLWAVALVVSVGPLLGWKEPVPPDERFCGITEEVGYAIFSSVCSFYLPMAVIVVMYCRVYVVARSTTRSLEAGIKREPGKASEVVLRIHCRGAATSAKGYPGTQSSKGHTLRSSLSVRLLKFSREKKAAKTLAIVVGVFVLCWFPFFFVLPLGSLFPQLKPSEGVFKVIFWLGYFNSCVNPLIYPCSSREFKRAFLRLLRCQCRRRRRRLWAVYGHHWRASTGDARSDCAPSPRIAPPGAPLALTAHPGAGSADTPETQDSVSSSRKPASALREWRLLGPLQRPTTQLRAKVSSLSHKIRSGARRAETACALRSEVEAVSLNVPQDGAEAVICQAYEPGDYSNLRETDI
T1 sequence (P43140 whole entry): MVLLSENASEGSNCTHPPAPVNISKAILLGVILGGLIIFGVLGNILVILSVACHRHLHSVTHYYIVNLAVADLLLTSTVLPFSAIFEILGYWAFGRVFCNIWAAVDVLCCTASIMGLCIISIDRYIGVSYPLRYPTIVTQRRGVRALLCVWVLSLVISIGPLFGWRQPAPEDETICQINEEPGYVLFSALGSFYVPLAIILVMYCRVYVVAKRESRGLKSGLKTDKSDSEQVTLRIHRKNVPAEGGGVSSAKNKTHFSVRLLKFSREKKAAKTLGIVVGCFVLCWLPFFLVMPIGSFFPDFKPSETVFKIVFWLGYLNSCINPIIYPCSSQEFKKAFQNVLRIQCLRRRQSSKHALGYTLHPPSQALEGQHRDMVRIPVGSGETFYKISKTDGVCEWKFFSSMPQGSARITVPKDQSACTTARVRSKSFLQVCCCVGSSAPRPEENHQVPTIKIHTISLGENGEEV
Put plainly: Displacement of [3H]-Prazosin from alpha1 adrenergic receptor in rat brain cerebral cortex membranes by liquid scintillation counting analysis. It is filed as cell membranes, Membrane. The method, boiled down: (§1)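 Rat cerebral cortex homogenized in ice-cold 50 mM Tris–HCl (pH 7.6), spun at 20,000 g for 20 min (0–4 °C), resuspended and spun again. Membranes incubated with 0.2 nM [3H]-prazosin (α1) or 2 nM [3H]-clonidine (α2) and seven to eight compound concentrations (10^-11 to 10^-4 M). Non-specific binding defined with 10 µM phentolamine (prazosin) or 10 µM clonidine (clonidine). Ended by GF/C filtration, counted by liquid scintillation. Run in duplicate; Ki from two independent experiments.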
A general note: In a radioligand displacement assay an active substance lowers the binding of a labelled ligand.

Assay [2] addresses T2, Adrenergic receptor alpha-2 (Rattus norvegicus, UniProt P22086+P19328+P22909).
T2 sequence (P22086 whole entry): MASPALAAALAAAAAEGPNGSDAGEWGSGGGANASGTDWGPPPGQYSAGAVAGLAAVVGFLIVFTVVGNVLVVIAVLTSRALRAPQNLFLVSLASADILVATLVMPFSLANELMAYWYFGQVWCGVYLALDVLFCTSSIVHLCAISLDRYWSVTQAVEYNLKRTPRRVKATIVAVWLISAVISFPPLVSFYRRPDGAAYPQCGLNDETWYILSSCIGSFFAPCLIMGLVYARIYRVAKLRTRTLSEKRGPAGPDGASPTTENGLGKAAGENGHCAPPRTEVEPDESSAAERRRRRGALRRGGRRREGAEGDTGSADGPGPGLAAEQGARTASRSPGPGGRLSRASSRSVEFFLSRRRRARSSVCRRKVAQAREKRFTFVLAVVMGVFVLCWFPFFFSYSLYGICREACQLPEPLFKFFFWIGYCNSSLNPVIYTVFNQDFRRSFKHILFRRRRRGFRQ
T2 sequence (P19328 whole entry): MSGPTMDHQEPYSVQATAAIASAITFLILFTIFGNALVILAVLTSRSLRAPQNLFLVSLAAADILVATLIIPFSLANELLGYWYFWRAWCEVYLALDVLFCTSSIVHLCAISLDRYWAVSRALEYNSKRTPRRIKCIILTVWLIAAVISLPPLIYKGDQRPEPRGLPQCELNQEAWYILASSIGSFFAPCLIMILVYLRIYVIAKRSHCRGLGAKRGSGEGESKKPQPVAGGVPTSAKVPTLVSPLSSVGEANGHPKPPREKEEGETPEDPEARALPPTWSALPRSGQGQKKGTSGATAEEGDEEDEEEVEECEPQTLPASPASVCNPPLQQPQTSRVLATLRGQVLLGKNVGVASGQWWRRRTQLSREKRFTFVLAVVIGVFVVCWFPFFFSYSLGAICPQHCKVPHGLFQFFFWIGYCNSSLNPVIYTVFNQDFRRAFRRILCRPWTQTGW
T2 sequence (P22909 whole entry): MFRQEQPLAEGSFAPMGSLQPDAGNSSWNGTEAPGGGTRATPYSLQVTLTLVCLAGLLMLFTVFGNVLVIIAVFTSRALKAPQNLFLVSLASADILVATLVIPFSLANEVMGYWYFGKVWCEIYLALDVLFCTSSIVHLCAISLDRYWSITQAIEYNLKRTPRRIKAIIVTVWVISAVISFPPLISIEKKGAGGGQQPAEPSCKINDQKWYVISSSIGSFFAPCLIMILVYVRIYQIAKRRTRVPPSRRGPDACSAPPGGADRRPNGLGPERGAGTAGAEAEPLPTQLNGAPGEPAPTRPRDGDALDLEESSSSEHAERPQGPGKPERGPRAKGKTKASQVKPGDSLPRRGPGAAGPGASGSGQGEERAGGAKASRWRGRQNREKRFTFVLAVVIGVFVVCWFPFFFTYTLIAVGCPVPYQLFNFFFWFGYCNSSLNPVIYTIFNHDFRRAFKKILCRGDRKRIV
Description: Displacement of [3H]-Clonidine from alpha2 adrenergic receptor in rat brain cerebral cortex membranes by liquid scintillation counting analysis. It is filed as cell membranes, Membrane. The method, boiled down:
as §1

As for `COc1ccccc1OCCN1CCC(CNS(=O)(=O)c2cc(Cl)ccc2F)CC1`, the Ki (usually a dissociation constant, usually derived from enzyme kinetics or from competition with a known ligand) in assay [1] stood at 56 nM; in assay [2] it was 1345 nM.
The corresponding values for `CC(C)Oc1ccccc1OCCN1CCC(CNS(=O)(=O)c2cccc3cccnc23)CC1` are 95 nM and 947 nM.
As to `COc1ccccc1OCCN1CCC(CNS(=O)(=O)c2cccc(Cl)c2)CC1`, the results for the Ki in assay [1] and in assay [2] were 46 nM and 439 nM, respectively.
The like results for `COc1ccccc1OCCN1CCC(CNS(=O)(=O)c2cccc(Cl)c2F)CC1` were, in that order, 48 nM and 678 nM.
The corresponding values for `COc1ccccc1OCCN1CCC(CNS(=O)(=O)c2cncc3ccccc23)CC1` are 90 nM and 695 nM.
Regarding `COc1ccc(S(=O)(=O)NCC2CCN(CCOc3ccccc3OC)CC2)cc1OC`, the Ki stood at 81 nM in assay [1] and 644 nM in assay [2].
As to `COc1ccccc1OCCN1CCC(NS(=O)(=O)c2cncc3ccccc23)CC1`, the Ki is listed as 52 nM in assay [1] and 297 nM in assay [2].
On to `COc1ccc(S(=O)(=O)NC2CCN(CCOc3ccccc3OC)CC2)cc1OC`, for which the Ki in assay [1] came to 99 nM; in assay [2], 2140 nM.
Regarding `CC(C)Oc1ccccc1OCCN1CCC(CNS(=O)(=O)c2cccc(Cl)c2F)CC1`, the inhibitory constant (Ki) stood at 71 nM in assay [1] and 1212 nM in assay [2].
